What all share (assay type): cell membranes
The species named for assay [1] is Rattus norvegicus. Description: Displacement of [3H]strychnine from Wistar rat glycine receptor in spinal cord membrane. Put shortly:
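Male Wistar rat spinal cord crude synaptic membranes, washed in 50 mM Tris-HCl pH 7.4 and pre-spun in buffer with 200 mM KSCN. Binding in 50 mM Tris-HCl plus 200 mM KSCN with 3 nM [3H]strychnine, 0 °C for 35 min. Duplicate aliquots were vacuum-filtered on GF/B filters and counted by scintillation. Nonspecific binding was taken with 2 mM glycine. Displacement curves were fitted (Eq. 2) for K_A and α; 3–6 experiments.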
Background: In a radioligand displacement assay an active substance lowers the binding of a labelled ligand.

A short description of assay [2]: (§1) Displacement of [3H]strychnine from Wistar rat glycine receptor in spinal cord membrane in presence of 10 uM glycine. Put shortly:
(§2)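 Rat spinal cord synaptic membrane [3H]strychnine (3 nM) binding in 50 mM Tris-HCl/200 mM KSCN, 0 °C, 35 min, with 10 μM glycine present during test-ligand displacement. Filtration on GF/B, scintillation counting. Nonspecific binding was defined by 2 mM glycine. IC50 and slope come from concentration-displacement curves; three experiments.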

The species named for assay [3] is Rattus norvegicus. The assay is described as §1. Put shortly:
as §2

The structures appear in SMILES notation. Some results are limits rather than exact numbers.

As usually defined, the IC50 is the midpoint of a concentration-inhibition curve. Turning to `O=C(OC1CC2CCC(C1)N2)c1c[nH]c2ccccc12` (stereo not drawn) [NORTROPISETRON], the K in assay [1] is 0.017 µM. Also, the IC50 in assay [2] turned out to be 9.3 nM. In addition, the Activity in assay [3] came to 60%.

In the case of `CN1[C@@H]2CC[C@H]1C[C@H](OC(=O)c1ccc(Cl)nc1)C2`, the K in assay [1] turned out to be 5.7 µM.

In assay [1], `CN1[C@@H]2CC[C@H]1C[C@@H](OC(=O)/C=C/C(=O)O[C@H]1C[C@H]3CC[C@@H](C1)N3C)C2` registered a K of 7.5 µM.

As to `CN1[C@@H]2CC[C@H]1C[C@H](OC(=O)c1ccc(C(=O)O[C@H]3C[C@H]4CC[C@@H](C3)N4C)cc1)C2`, in assay [1], the K came out at 24.6 µM.

`O=C(O[C@@H]1C[C@@H]2N[C@H](C1)[C@@H]1O[C@@H]12)[C@H](CO)c1ccccc1` yielded a K in assay [1] of 8 µM.

In assay [1], `CN1[C@@H]2CC[C@H]1C[C@H](OC(=O)c1cccc(C(=O)O[C@H]3C[C@H]4CC[C@@H](C3)N4C)c1)C2` came in with a K of 0.197 µM.

`O=C(O[C@@H]1C[C@H]2CC[C@@H](C1)N2)c1cccnc1` displayed a K in assay [1] of 0.082 µM.

In assay [1], `CN1[C@@H]2CCC[C@H]1C[C@H](OC(=O)/C=C/C(=O)O[C@@H]1C[C@H]3CCC[C@@H](C1)N3C)C2` registered a K of 20.8 µM.

`CCN1[C@@H]2CC[C@H]1C[C@@H](OC(=O)CCC(=O)O[C@H]1C[C@H]3CC[C@@H](C1)N3CC)C2`: the K in assay [1] is > 100 µM.

On to `CN1[C@@H]2CC[C@H]1C[C@H](OC(=O)c1cccnc1)C2`, for which the K in assay [1] turned out to be 2.2 µM.

`O=C(O[C@H]1C[C@H]2CC[C@@H](C1)N2)C1c2ccccc2Oc2ccccc21` had a K in assay [1] of 3.1 µM.

Values taken from ChEMBL document CHEMBL1144004, “Synthesis of (nor)tropeine (di)esters and allosteric modulation of glycine receptor binding” (Bioorg Med Chem, 2008).
